Results published in ChEMBL document CHEMBL1132629, “Synthesis and anti-HIV and anti-HBV activities of 2'-fluoro-2', 3'-unsaturated L-nucleosides” (J Med Chem, 1999).

Columns and labels:
[1] = test system: Human immunodeficiency virus 1; test: Evaluated for anti-HIV activity; assay type: functional, organism-based
Summary of the method: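 Human peripheral blood mononuclear (PBM) cells infected with HIV-1; antiviral potency reported as EC50 (μM); AZT run as positive control.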

Hepatitis B virus = test: The EC50 value was measured on hepatitis B virus; assay type: functional, organism-based
Summary of the method: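 Anti-HBV activity assayed in 2.2.15 cells; EC50 (μM) reported.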

Vero = test: Inhibitory activity was evaluated in Vero cells.; assay type: functional, cell-based; settings: Chlorocebus sabaeus
CCRF-CEM = test: Cytotoxicity was evaluated in CEM cells; settings: Homo sapiens
PBMC = test: Cytotoxicity was evaluated in human peripheral blood mononuclear (PBM) cells

| SMILES | EC50 [1] [µM] | EC50 (Hepatitis B virus) [µM] | IC50 (Vero) [µM] | IC50 (CCRF-CEM) [µM] | IC50 (PBMC) [µM] |
| --- | --- | --- | --- | --- | --- |
| Nc1nc(=O)n([C@H]2O[C@@H](CO)C=C2F)cc1F | 0.17 | 0.225 | > 100 | > 100 | > 100 |
| O=c1ccn([C@@H]2O[C@@H](CO)C=C2F)c(=O)[nH]1 | > 100 | > 10 | > 100 | > 100 | > 100 |
| Nc1nc(Cl)c2ncn([C@@H]3O[C@@H](CO)C=C3F)c2n1 | 14.5 | > 10 | > 100 | 28.2 | 26.6 |
| Cc1cn([C@H]2C[C@H](N=[N+]=[N-])[C@@H](CO)O2)c(=O)[nH]c1=O [ZIDOVUDINE] |  | > 10 |  |  | > 100 |
| Cc1cn([C@@H]2O[C@@H](CO)C=C2F)c(=O)[nH]c1=O | > 100 | > 10 | > 100 | > 100 | > 100 |
| Nc1ccn([C@@H]2O[C@@H](CO)C=C2F)c(=O)n1 | > 100 | > 10 | > 100 | > 100 | > 100 |
| Nc1nc(F)nc2c1ncn2[C@@H]1O[C@@H](CO)C=C1F | > 100 | > 10 | > 100 | > 100 | > 100 |
| O=c1ccn([C@H]2O[C@@H](CO)C=C2F)c(=O)[nH]1 | > 100 | > 10 | > 100 | > 100 | > 100 |
| Nc1ncnc2c1ncn2[C@H]1O[C@@H](CO)C=C1F | 1.5 | 1.7 | > 100 | > 100 | > 100 |
| Nc1nc(Cl)c2ncn([C@H]3O[C@@H](CO)C=C3F)c2n1 | > 100 | > 10 | > 100 | > 100 | > 100 |
| Nc1nc(O)c2ncn([C@H]3O[C@@H](CO)C=C3F)c2n1 | > 100 | > 10 | > 100 | > 100 | > 100 |
| Nc1nc(F)nc2c1ncn2[C@H]1O[C@@H](CO)C=C1F | 2.2 | > 10 | 173 | 19.5 | 25.8 |
| Cc1cn([C@H]2O[C@@H](CO)C=C2F)c(=O)[nH]c1=O | > 100 | > 10 | > 100 | > 100 | > 100 |
| Nc1ccn([C@H]2O[C@@H](CO)C=C2F)c(=O)n1 | 0.51 | 0.18 | > 100 | > 100 | > 100 |
| OC[C@H]1C=C(F)[C@@H](n2cnc3c(O)ncnc32)O1 | 4.7 | > 10 | > 100 | > 100 | > 100 |
| Nc1nc(O)c2ncn([C@@H]3O[C@@H](CO)C=C3F)c2n1 | 76.9 | > 10 | > 100 | > 100 | > 100 |
| Nc1ncnc2c1ncn2[C@@H]1O[C@@H](CO)C=C1F | 47.6 | > 10 | > 100 | > 100 | > 100 |
| OC[C@H]1C=C(F)[C@H](n2cnc3c(O)ncnc32)O1 | > 100 | > 10 | > 100 | > 100 | > 100 |
| Nc1nc(=O)n([C@@H]2O[C@@H](CO)C=C2F)cc1F | > 100 | > 10 | > 100 | > 100 | > 100 |
